pIC50: −log10 of the molar value.
Legend:
LOX IMVI = test: Growth inhibition of human LOXIMVI cells after 48 hrs by sulforhodamine B assay; type: functional
Procedure, shortened: (§1)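 NCI screen panel. Five 10-fold concentrations from 10^-4 to 10^-8 M. Exposure for the last 48 h of a 72 h incubation. Growth estimated by sulforhodamine B protein assay. GI50 is the concentration giving 50% growth inhibition. Where that level was not reached or was exceeded, the value is given as above or below the highest or lowest concentration tested.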

MOLT-4 = test: Growth inhibition of human MOLT4 cells after 48 hrs by sulforhodamine B assay; type: functional; details: MOLT-4, 48 h; procedure, shortened: as §1
M14 = test: Growth inhibition of human M14 cells after 48 hrs by sulforhodamine B assay; type: functional; details: M14, 48 h; procedure, shortened: as §1
T47D = test: Growth inhibition of human T47D cells after 48 hrs by sulforhodamine B assay; type: functional
Procedure, shortened: (§2)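 NCI in vitro panel screen. Compounds tested at five 10-fold dilutions, 10^-4 to 10^-8 M. Cells in 96-well plates were exposed for the last 48 h of a 72 h incubation. Viability/growth was read by sulforhodamine B protein assay. GI50 is the concentration giving 50% growth inhibition. Values beyond the tested range are reported as greater or less than the maximum or minimum concentration.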

OVCAR-4 = test: Growth inhibition of human OVCAR4 cells after 48 hrs by sulforhodamine B assay; type: functional; details: OVCAR-4, 48 h; procedure, shortened: as §1
SK-MEL-28 = test: Growth inhibition of human SK-MEL-28 cells after 48 hrs by sulforhodamine B assay; type: functional; details: SK-MEL-28, 48 h; procedure, shortened: as §1
BT-549 = test: Growth inhibition of human BT549 cells after 48 hrs by sulforhodamine B assay; type: functional; details: BT-549, 48 h; procedure, shortened: as §1
HL-60(TB) = test: Growth inhibition of human HL-60(TB) cells after 48 hrs by sulforhodamine B assay; type: functional; details: HL-60, 48 h
Procedure, shortened: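 NCI 60-cell-line screen protocol: cells exposed to compound at five 10-fold dilutions from 10^-4 to 10^-8 M for the last 48 h of a 72 h incubation. Sulforhodamine B protein assay estimated viability/growth. GI50 (50% growth inhibition) derived; where not reached or exceeded, reported as greater or less than the highest or lowest concentration tested.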

NCI-H522 = test: Growth inhibition of human NCI-H522 cells after 48 hrs by sulforhodamine B assay; type: functional; details: NCI-H522, 48 h; procedure, shortened: as §1
HT-29 = test: Growth inhibition of human HT-29 cells after 48 hrs by sulforhodamine B assay; type: functional; details: HT-29, 48 h; procedure, shortened: as §1
UO-31 = test: Growth inhibition of human UO31 cells after 48 hrs by sulforhodamine B assay; type: functional; details: UO-31, 48 h; procedure, shortened: as §2
UACC-62 = test: Growth inhibition of human UACC62 cells after 48 hrs by sulforhodamine B assay; type: functional; details: UACC-62, 48 h; procedure, shortened: as §2
K562 = test: Growth inhibition of human K562 cells after 48 hrs by sulforhodamine B assay; type: functional; details: K562, 48 h; procedure, shortened: as §1
NCI-H460 = test: Growth inhibition of human NCI-H460 cells after 48 hrs by sulforhodamine B assay; type: functional; details: NCI-H460, 48 h; procedure, shortened: as §1
MT4 = test: Antiproliferative activity against human MT4 cells assessed as reduction of growth by MTT assay; type: functional, cell-based
Procedure, shortened: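 MT-4 lymphoblastoid T cells (ATCC) in RPMI 1640 with 10% FCS, penicillin/streptomycin, checked for mycoplasma. 1 × 10⁴ mock-infected cells per well with serial dilutions from a 100 mM DMSO stock. Incubated 4 days at 37 °C, viable cells counted by MTT. IC50 versus untreated controls by linear regression. Mean of three separate experiments.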

HOP-92 = test: Growth inhibition of human HOP92 cells after 48 hrs by sulforhodamine B assay; type: functional; details: HOP-92, 48 h; procedure, shortened: as §1
U-251 = test: Growth inhibition of human U251 cells after 48 hrs by sulforhodamine B assay; type: functional; details: U-251, 48 h; procedure, shortened: as §2
COLO 205 = test: Growth inhibition of human COLO205 cells after 48 hrs by sulforhodamine B assay; type: functional; details: COLO 205, 48 h; procedure, shortened: as §1
SK-MEL-5 = test: Growth inhibition of human SK-MEL-5 cells after 48 hrs by sulforhodamine B assay; type: functional; details: SK-MEL-5, 48 h; procedure, shortened: as §1
SK-OV-3 = test: Growth inhibition of human SKOV3 cells after 48 hrs by sulforhodamine B assay; type: functional; details: SK-OV-3, 48 h; procedure, shortened: as §1
SN12C = test: Growth inhibition of human SN12C cells after 48 hrs by sulforhodamine B assay; type: functional; procedure, shortened: as §2
EKVX = test: Growth inhibition of human EKVX cells after 48 hrs by sulforhodamine B assay; type: functional; procedure, shortened: as §1
NCI-H322M = test: Growth inhibition of human NCI-H322M cells after 48 hrs by sulforhodamine B assay; type: functional; procedure, shortened: as §1
MDA-MB-435 = test: Growth inhibition of human MDA-MB-435 cells after 48 hrs by sulforhodamine B assay; type: functional; details: MDA-MB-435, 48 h; procedure, shortened: as §1
CAKI-1 = test: Growth inhibition of human Caki1 cells after 48 hrs by sulforhodamine B assay; type: functional; details: CAKI-1, 48 h; procedure, shortened: as §1
A549 = test: Growth inhibition of human A549 cells after 48 hrs by sulforhodamine B assay; type: functional; details: A549, 48 h; procedure, shortened: as §1

## N#C/C(=C\N1CCN(C(=O)c2ccco2)C1=S)C(N)=O
LOX IMVI
  GI50: 2.5 µM
MOLT-4
  GI50: 39.8 µM
M14
  GI50: 16.5 µM
T47D
  GI50: 9.3 µM
OVCAR-4
  GI50: 18.5 µM
SK-MEL-28
  GI50: 15.8 µM
BT-549
  GI50: 22.5 µM
HL-60(TB)
  GI50: 22 µM
NCI-H522
  GI50: 18.7 µM
HT-29
  GI50: 24.1 µM
UO-31
  GI50: 23.5 µM
UACC-62
  GI50: 14 µM
K562
  GI50: 9.1 µM
NCI-H460
  GI50: 4 µM
MT4
  pIC50: 5.40
HOP-92
  GI50: 25.5 µM
U-251
  GI50: 11.5 µM
COLO 205
  GI50: 24.9 µM
SK-MEL-5
  GI50: 16.5 µM
SK-OV-3
  GI50: 42.6 µM
SN12C
  GI50: 12 µM
EKVX
  GI50: 0.3 µM
NCI-H322M
  GI50: 17.6 µM
MDA-MB-435
  GI50: 14.6 µM
CAKI-1
  GI50: 11.8 µM
A549
  GI50: 34.5 µM
